The test system of data set [1] is Staphylococcus aureus. The data set can be described thus: Antibacterial activity against Staphylococcus aureus after 24 hrs by tube dilution method. The class given is functional. In a few lines: (§1)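 Tube dilution in double strength nutrient broth-IP, done in duplicate. Test solution in DMSO (10 µg/mL) is serially diluted twofold into medium to give 5, 2.5, 1.25, 0.625 and 0.312 µg/mL. Each tube gets 0.1 mL of microbial suspension in saline, then is incubated at 37 °C for 24 h. MIC is the lowest concentration with no visible turbidity, refined by testing intermediate concentrations. Ciprofloxacin is the reference.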

Data set [2] can be described thus: Octanol-water partition coefficient, log P of the compound. The class given is physicochemical.
For data set [3], the system named is Bacillus subtilis. Description: Antibacterial activity against Bacillus subtilis after 24 hrs by tube dilution method. The class given is functional. In a few lines: as §1
Data set [4] relates to Aspergillus niger. Description: Antifungal activity against Aspergillus niger after 7 days by tube dilution method. The class given is functional. An outline of the steps: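 Tube dilution in Sabouraud dextrose broth, done in duplicate. DMSO test solution (10 µg/mL) is serially diluted to give 5, 2.5, 1.25, 0.625 and 0.312 µg/mL. Each tube gets 0.1 mL of spore/microbial suspension in saline, then is incubated at 25 °C for 7 d. MIC is read visually as the lowest concentration without turbidity, refined with intermediate concentrations. Fluconazole is the reference.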

For data set [5], the system named is Candida albicans. Description: Antifungal activity against Candida albicans after 48 hrs by tube dilution method. The class given is functional. In a few lines: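 Tube dilution in Sabouraud dextrose broth, done in duplicate. DMSO test solution (10 µg/mL) is serially diluted to give 5 down to 0.312 µg/mL. Each tube gets 0.1 mL of yeast suspension in saline, then is incubated at 37 °C for 48 h. MIC is the lowest concentration preventing turbidity, refined with intermediate concentrations. Fluconazole is the reference.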

Data set [6] deals with Escherichia coli. Description: Antibacterial activity against Escherichia coli after 24 hrs by tube dilution method. The class given is functional. In a few lines:
as §1

Data set [7] concerns Pseudomonas aeruginosa. The data set can be described thus: Antibacterial activity against Pseudomonas aeruginosa after 24 hrs by tube dilution method. The class given is functional. In a few lines: as §1

With `COc1ccc(C2C3CCCCC3=NN2S(=O)(=O)c2ccccc2)cc1` (stereo not drawn), the “-logMIC” value in data set [1] was 2.57; in data set [3], 2.47; in data set [4], 2.57; in data set [5] it was 2.61; in data set [6], 2.57; in data set [7], 2.61. The molecule also registered a logP in data set [2] of 4.6.
Consider `Clc1ccc(C2NN=C3CCCCC32)cc1` (stereo not drawn), for which the “-logMIC” value in data set [1] is listed as 2.07; in data set [3] it was 2.07; in data set [4], 2.27; in data set [5], 2.27; in data set [6], 2.19; in data set [7], 2.19. This molecule also came in with a logP in data set [2] of 4.4.
Regarding `Cc1ccc(S(=O)(=O)N2N=C3CCCCC3C2c2ccc(Cl)cc2)cc1` (stereo not drawn), the “-logMIC” value was found to be 2.49 in data set [1]; 2.64 in data set [3]; 2.64 in data set [4]; 2.59 in data set [5]; 2.59 in data set [6]; 2.64 in data set [7]. For the same molecule, the logP in data set [2] was determined as 5.8.
Turning to `O=S(=O)(c1ccc(Cl)cc1)N1N=C2CCCCC2C1c1ccc(F)cc1` (stereo not drawn), the “-logMIC” value in data set [1] was determined as 2.64; in data set [3], 2.69; in data set [4] it was 2.64; in data set [5], 2.59; in data set [6], 2.75; in data set [7], 2.79. Also, the logP in data set [2] came to 5.1.
As for `Cc1ccc(S(=O)(=O)N2N=C3CCCCC3C2c2ccc(F)cc2)cc1` (stereo not drawn), the “-logMIC” value in data set [1] turned out to be 2.47; in data set [3], 2.62; in data set [4], 2.67; in data set [5] it was 2.57; in data set [6] it was 2.62; in data set [7] it was 2.67. This molecule also had a logP in data set [2] of 5.4.
`O=S(=O)(c1cccc2ccccc12)N1N=C2CCCCC2C1c1ccc(F)cc1` (stereo not drawn): the “-logMIC” value in data set [1] turned out to be 2.61; in data set [3], 2.66; in data set [4] it was 2.66; in data set [5] it was 2.61; in data set [6], 2.71; in data set [7], 2.77. Further, the logP in data set [2] stood at 6.
Regarding `O=[N+]([O-])c1ccc(S(=O)(=O)N2N=C3CCCCC3C2c2ccc(Cl)cc2)cc1` (stereo not drawn), the “-logMIC” value in data set [1] is 2.67; in data set [3], 2.72; in data set [4], 2.82; in data set [5], 2.82; in data set [6] it was 2.67; in data set [7], 2.78. This molecule came in with a logP in data set [2] of 5.3.
`O=S(=O)(c1ccc(Cl)cc1)N1N=C2CCCCC2C1c1ccc(Cl)cc1` (stereo not drawn): the “-logMIC” value in data set [1] is on record as 2.61; in data set [3] it was 2.71; in data set [4] it was 2.71; in data set [5] it was 2.77; in data set [6], 2.66; in data set [7], 2.77. The molecule further showed a logP in data set [2] of 5.9.
In the case of `COc1ccc(C2C3CCCCC3=NN2S(=O)(=O)c2ccc(C)cc2)cc1` (stereo not drawn), the “-logMIC” value in data set [1] was determined as 2.49; in data set [3], 2.63; in data set [4], 2.68; in data set [5] it was 2.63; in data set [6], 2.58; in data set [7], 2.58. In data set [2], the logP came out at 5.1.
On to `CS(=O)(=O)N1N=C2CCCCC2C1c1ccc(F)cc1` (stereo not drawn), for which the “-logMIC” value in data set [1] amounted to 2.37; in data set [3], 2.57; in data set [4] it was 2.57; in data set [5], 2.47; in data set [6], 2.47; in data set [7] it was 2.52. In data set [2], this molecule came in with a logP of 3.3.
On to `CS(=O)(=O)N1N=C2CCCCC2C1c1ccc(Cl)cc1` (stereo not drawn), for which the “-logMIC” value in data set [1] is 2.4; in data set [3], 2.54; in data set [4], 2.5; in data set [5], 2.59; in data set [6] it was 2.4; in data set [7], 2.5. This molecule returned a logP in data set [2] of 3.7.
For `COc1ccc(C2C3CCCCC3=NN2S(=O)(=O)c2ccc(Cl)cc2)cc1` (stereo not drawn), the “-logMIC” value in data set [1] was found to be 2.61; in data set [3], 2.65; in data set [4], 2.65; in data set [5], 2.61; in data set [6] it was 2.65; in data set [7] it was 2.7. Further, the logP in data set [2] came out at 4.3.
With `O=S(=O)(c1cccc2ccccc12)N1N=C2CCCCC2C1c1ccc(Cl)cc1` (stereo not drawn), the “-logMIC” value in data set [1] was 2.53; in data set [3] it was 2.67; in data set [4] it was 2.67; in data set [5] it was 2.73; in data set [6], 2.63; in data set [7], 2.67. In data set [2], the logP came out at 6.4.
Regarding `COc1ccc(C2C3CCCCC3=NN2S(C)(=O)=O)cc1` (stereo not drawn), the “-logMIC” value is recorded as 2.31 in data set [1]; 2.53 in data set [3]; 2.53 in data set [4]; 2.59 in data set [5]; 2.39 in data set [6]; 2.49 in data set [7]. The log partition coefficient (logP) in data set [2] was 2.9.
In the case of `COc1ccc(C2C3CCCCC3=NN2S(=O)(=O)c2cccc3ccccc23)cc1` (stereo not drawn), the “-logMIC” value is on record as 2.53 in data set [1]; 2.62 in data set [3]; 2.62 in data set [4]; 2.62 in data set [5]; 2.62 in data set [6]; 2.67 in data set [7]. The logP in data set [2] amounted to 5.6.
With `O=[N+]([O-])c1ccc(S(=O)(=O)N2N=C3CCCCC3C2c2ccc(F)cc2)cc1` (stereo not drawn), the “-logMIC” value in data set [1] stood at 2.7; in data set [3], 2.76; in data set [4], 2.76; in data set [5], 2.65; in data set [6], 2.76; in data set [7], 2.81. In data set [2], the logP was 4.9.
In the case of `COc1ccc(C2NN=C3CCCCC32)cc1` (stereo not drawn), the “-logMIC” value in data set [1] was determined as 2.01; in data set [3] it was 2.01; in data set [4], 2.19; in data set [5], 2.19; in data set [6], 2.06; in data set [7], 2.19. Further, the lipophilicity (logP) in data set [2] stood at 3.6.
`COc1ccc(C2C3CCCCC3=NN2S(=O)(=O)c2ccc([N+](=O)[O-])cc2)cc1` (stereo not drawn): the “-logMIC” value turned out to be 2.66 in data set [1]; 2.62 in data set [3]; 2.66 in data set [4]; 2.77 in data set [5]; 2.66 in data set [6]; 2.72 in data set [7]. Further, the logP in data set [2] worked out at 4.5.
As for `O=S(=O)(c1ccccc1)N1N=C2CCCCC2C1c1ccc(Cl)cc1` (stereo not drawn), the “-logMIC” value is 2.57 in data set [1]; 2.62 in data set [3]; 2.62 in data set [4]; 2.62 in data set [5]; 2.57 in data set [6]; 2.67 in data set [7]. In addition, in data set [2], the logP stood at 5.4.
On to `Fc1ccc(C2NN=C3CCCCC32)cc1` (stereo not drawn), for which the “-logMIC” value in data set [1] amounted to 2.04; in data set [3], 2.24; in data set [4] it was 2.24; in data set [5], 2.16; in data set [6], 2.24; in data set [7], 2.24. This molecule also had a logP in data set [2] of 4.
With `O=S(=O)(c1ccccc1)N1N=C2CCCCC2C1c1ccc(F)cc1` (stereo not drawn), the “-logMIC” value in data set [1] worked out at 2.55; in data set [3], 2.65; in data set [4], 2.55; in data set [5], 2.6; in data set [6] it was 2.65; in data set [7], 2.71. In data set [2], the logP worked out at 5.
As for `O=C(O)c1cn(C2CC2)c2cc(N3CCNCC3)c(F)cc2c1=O` [CIPROFLOXACIN], the “-logMIC” value in data set [1] came to 2.03; in data set [3], 2.33; in data set [6], 2.03; in data set [7] it was 2.62.
Consider `OC(Cn1cncn1)(Cn1cncn1)c1ccc(F)cc1F` [FLUCONAZOLE], for which the “-logMIC” value in data set [4] and in data set [5] was 3.16 throughout.

(Values after ChEMBL document CHEMBL1158415, “Synthesis, antimicrobial activity and QSAR studies of new 2,3-disubstituted-3,3a,4,5,6,7-hexahydro-2H-indazoles” (Bioorg Med Chem Lett, 2009).)
